# Published values from different studies.
# Each line is one published result; the experiments were not run side by side.
# EGFR: Epidermal growth factor receptor (EGFR, Homo sapiens, UniProt P00533)
# EGFR L858R/T790M: Epidermal growth factor receptor (EGFR, Homo sapiens, UniProt P00533, L858R/T790M)
# EGFR L858R: Epidermal growth factor receptor (EGFR, Homo sapiens, UniProt P00533, L858R)
# EGFR L861Q: Epidermal growth factor receptor (EGFR, Homo sapiens, UniProt P00533, L861Q)
# EGFR A750P/del747-749: Epidermal growth factor receptor (EGFR, Homo sapiens, UniProt P00533, A750P/del747-749)
# EGFR G719S: Epidermal growth factor receptor (EGFR, Homo sapiens, UniProt P00533, G719S)
# EGFR del747-752/P753S: Epidermal growth factor receptor (EGFR, Homo sapiens, UniProt P00533, del747-752/P753S)
# EGFR del747-750/T751S: Epidermal growth factor receptor (EGFR, Homo sapiens, UniProt P00533, del747-750/T751S)
# EGFR T790M: Epidermal growth factor receptor (EGFR, Homo sapiens, UniProt P00533, T790M)
SMILES,target,effect on,technique,concentration,remaining binding [%]
Cc1ccc(NC(=O)c2ccc(CN3CCN(C)CC3)cc2)cc1Nc1nccc(-c2cccnc2)n1,EGFR,cell-free assay,competition with immobilised ligand,0.1 µM,100
COc1cnc(Nc2cccc(S(N)(=O)=O)c2)nc1N1CCN(c2ccccc2)CC1,EGFR L858R/T790M,binding,competition with immobilised ligand,1 µM,87
Cc1cnc(Nc2ccc(C(=O)N3CCC(N4CCCC4)CC3)cc2)nc1-c1cc2ccccc2s1,EGFR L858R/T790M,binding,competition with immobilised ligand,1 µM,59
COc1cccc(CNC(=O)c2nc3scc(COCc4ccc(C(=O)O)cc4)c3c(=O)[nH]2)c1,EGFR L858R,cell-free assay,competition with immobilised ligand,1 µM,88.3
COc1ccnn2ncc(-c3ccnc(N(C)C)n3)c12,EGFR L861Q,binding,,1 µM,97
O=C(c1ccc(Nc2ncc(Cl)c(-c3ccc(Cl)s3)n2)cc1)N1CCC(N2CCCC2)CC1,EGFR A750P/del747-749,binding,competition with immobilised ligand,1 µM,72
O=C(NCC1CCOCC1)c1n[nH]cc1NC(=O)c1c(F)cccc1F,EGFR A750P/del747-749,binding,competition with immobilised ligand,1 µM,96
COc1ncc2cc3ccccc3nc2c1C#N,"Epidermal growth factor receptor (EGFR, Homo sapiens, UniProt P00533, del752-759)",cell-free assay,competition with immobilised ligand,5 µM,96
F[C@@H]1CCN(c2nccc(-c3cnn4ncccc34)n2)C1,EGFR L861Q,binding,,1 µM,93
Nc1ncc2c(n1)-c1c([nH]c3ccc(C#CC4CC4)cc13)CCCC2,EGFR A750P/del747-749,binding,competition with immobilised ligand,1 µM,84
FC(F)(F)Oc1cccc(-c2cnc3ccc(-c4ccncc4)nn23)c1,EGFR,cell-free assay,competition with immobilised ligand,5 µM,79
CNC(=O)c1ccc(Nc2ncc(C(F)(F)F)c(NCc3nccnc3N(C)S(C)(=O)=O)n2)cc1,EGFR L858R,cell-free assay,competition with immobilised ligand,0.1 µM,100
N[C@H]1CCN(c2nccc(-c3cnn4ncccc34)n2)C1,EGFR G719S,binding,,1 µM,93
COc1cnc(Nc2cccc(S(N)(=O)=O)c2)nc1N1CCN(c2ccccc2)C(=O)C1,EGFR del747-752/P753S,binding,competition with immobilised ligand,1 µM,75
CN(C)C(=O)Cn1cc(-c2nc([C@@](C)(c3ccc(-c4cnc(N)nc4)cc3)C3CC3)no2)cn1,EGFR,cell-free assay,competition with immobilised ligand,1 µM,93
c1cncc(-c2cccc(Nc3nccc(NC4CCCCC4)n3)c2)c1,EGFR L861Q,binding,competition with immobilised ligand,10 µM,53
O=C(NCCCN1CCOCC1)c1ccc(Nc2nccc(-c3cc4ccccc4s3)n2)cc1,EGFR,binding,competition with immobilised ligand,1 µM,87
CCOCCn1cc(C(=O)Nc2ccc(-n3nc(-c4cccnc4)cc3C(F)(F)F)cn2)ccc1=O,EGFR A750P/del747-749,cell-free assay,competition with immobilised ligand,1 µM,96
CN1CCN(c2ccc(Nc3nccc(-c4ccccc4)n3)cc2C(F)(F)F)CC1,"Epidermal growth factor receptor (EGFR, Homo sapiens, UniProt P00533, G719C)",binding,,10 µM,64
O=C(NCCCN1CCOCC1)c1ccc(Nc2ncc(Cl)c(-c3ccc(Cl)s3)n2)cc1,"Epidermal growth factor receptor (EGFR, Homo sapiens, UniProt P00533, del746-750)",binding,competition with immobilised ligand,1 µM,92
O=C(NC1CCC1)c1ccc2nc(-c3cccc(NS(=O)(=O)NCCN4CCCCC4)c3)cn2c1,EGFR A750P/del747-749,cell-free assay,competition with immobilised ligand,10 µM,100
C[C@H]1CCN(c2nccc(-c3cnn4ncccc34)n2)C1,EGFR G719S,binding,,1 µM,75
O=C(Nc1c[nH]nc1C(=O)NC1CCNCC1)c1cc(F)cc(F)c1,EGFR del747-752/P753S,binding,competition with immobilised ligand,1 µM,100
Cc1cnn2ncc(-c3ccnc(N(C)C)n3)c2c1,EGFR L858R/T790M,binding,,1 µM,100
CN(c1ccnc(CNc2nc(Nc3ccc4c(c3)CC(=O)N4)ncc2C(F)(F)F)n1)S(C)(=O)=O,EGFR del747-750/T751S,cell-free assay,competition with immobilised ligand,1 µM,83
CN1CCN(c2ccc(Nc3nccc(-c4cccc([N+](=O)[O-])c4)n3)cc2C(F)(F)F)CC1,EGFR T790M,binding,,10 µM,45
CCN1CCN(Cc2ccc(C(=O)Nc3ccc(C)c(Oc4ccc5c(c4)CC(=O)N5)c3)cc2C(F)(F)F)CC1,EGFR L858R/T790M,binding,competition with immobilised ligand,1 µM,90
O=C(c1ccc(Nc2ncc(Cl)c(-c3cc4ccccc4s3)n2)cc1)N1CCC(N2CCCC2)CC1,EGFR L858R/T790M,binding,competition with immobilised ligand,1 µM,64
CC(C)(C)c1ccc(-c2nc(CBr)nn2-c2cccc(O)c2)cc1,EGFR,cell-free assay,competition with immobilised ligand,10 µM,85
c1ccc(N2CCN(Cc3nc4ccccc4[nH]3)CC2)nc1,EGFR T790M,cell-free assay,competition with immobilised ligand,1 µM,99
CNC(=O)[C@@H]1CC[C@@H](n2c(-c3ccc4cnccc4c3)nc3ccc(C(=O)NCc4cccc(C(N)=O)c4)cc32)C1,EGFR,binding,competition with immobilised ligand,1 µM,100
CN(CCCC(F)(F)F)c1nccc(-c2cnn3ncccc23)n1,EGFR L858R/T790M,binding,,1 µM,100
CNC(=O)Nc1ccc2c(c1)CC[C@@]21OC(=O)N(CC(=O)N(Cc2ccc(F)cc2)[C@@H](C)C(F)(F)F)C1=O,EGFR del747-752/P753S,cell-free assay,competition with immobilised ligand,1 µM,64
c1cnn2ncc(-c3ccnc(N4CCC45COC5)n3)c2c1,EGFR,binding,,1 µM,100
O=C1CCc2cc(Nc3cc(OC4CCOCC4)c([N+](=O)[O-])cc3Cl)ccc2N1,EGFR L861Q,cell-free assay,competition with immobilised ligand,1 µM,100
O=C(c1ccc(Nc2nccc(-c3cc4ccccc4s3)n2)cc1)N1CCC(N2CCCC2)CC1,EGFR del747-750/T751S,binding,competition with immobilised ligand,1 µM,82
